In all, about 190,000 compounds went through this assay and about 200 (0.11%) were called active. The sample holds actives, similar compounds and a random draw of the others, so the mix is not that of the screen. Unmarked numbers belong to inactive results.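 How the source made its calls: active means inhibition above 80%; inactive means the rest.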
Biological target: Broad substrate specificity ATP-binding cassette transporter ABCG2 (Homo sapiens) (UniProt Q9UNQ0)
Test: ABCG2 efflux pump inhibitors, primary screen, multiplex with ABCB1, IgMXP3 cells, flow cytometry (AID 1325);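 further: 0% = DMSO and 100% = nicardipine control wells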
Details: JC-1 efflux, at 6.6 µM, hits give high values
Summary of the method: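 Measure – % inhibition of efflux relative to nicardipine and DMSO · Test system – ABCG2 IgMXP3 and barcoded ABCB1 CCRF-Adr cell mix · Control set – nicardipine as high control, DMSO as low control · Compound – one concentration, 6.6 µM final · Signal – flow cytometry of retained JC-1 fluorescence · Timing – 10 min exposure at 25 °C with rotation, no wash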

Sequence of Broad substrate specificity ATP-binding cassette transporter ABCG2 (Homo sapiens) (Q9UNQ0 whole entry, looked up): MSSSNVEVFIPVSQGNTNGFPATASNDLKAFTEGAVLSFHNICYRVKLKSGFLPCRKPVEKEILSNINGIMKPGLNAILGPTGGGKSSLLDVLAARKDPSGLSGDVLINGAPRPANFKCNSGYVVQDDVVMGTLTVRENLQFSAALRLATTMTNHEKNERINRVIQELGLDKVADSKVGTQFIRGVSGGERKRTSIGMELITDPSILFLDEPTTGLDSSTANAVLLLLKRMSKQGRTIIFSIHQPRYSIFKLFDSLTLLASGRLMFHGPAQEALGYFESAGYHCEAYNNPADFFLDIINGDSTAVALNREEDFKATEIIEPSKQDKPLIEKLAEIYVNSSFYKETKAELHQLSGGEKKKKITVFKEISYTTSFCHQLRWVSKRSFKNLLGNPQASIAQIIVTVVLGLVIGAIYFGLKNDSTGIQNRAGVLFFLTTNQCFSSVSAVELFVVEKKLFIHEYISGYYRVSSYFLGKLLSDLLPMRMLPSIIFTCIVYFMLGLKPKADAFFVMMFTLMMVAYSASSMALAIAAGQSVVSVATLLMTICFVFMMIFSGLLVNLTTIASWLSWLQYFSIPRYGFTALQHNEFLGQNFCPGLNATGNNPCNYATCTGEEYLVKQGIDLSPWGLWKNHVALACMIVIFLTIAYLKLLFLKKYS

SMILES | inhibition
COc1ccc(C)cc1NC(=O)C(Sc1ccccc1)c1ccccc1 (stereo not given) | 91.6% (active)
COc1ccc(N2C(=O)/C(=C\c3ccco3)N=C2SCC(N)=O)cc1Cl | 0.72%
COc1ccccc1NC(=S)N1CCC(NC(=O)C23CC4CC(CC(C4)C2)C3)CC1 | -0.01%
Cc1nc2cc(NCc3cccs3)ccc2n1C | 0.91%
CCOc1ccc(C(CC(=O)O)NC(=O)C23CC4CC(CC(C4)C2)C3)cc1OC (stereo not given) | -1.01%
O=C(NCc1ccccn1)c1cc(Br)ccc1Cl | 2.2%
Cc1ccc(S(=O)(=O)NCCc2nnc3ccc(SCc4cccnc4)nn23)cc1 | 0.68%
Cc1ccc(OCc2nnc(SC3CCc4ccccc4C3=O)n2C)cc1 (stereo not given) | 1.34%
O=C(NC1CC1)C1CCCN(C(=O)NC2CCCCC2)C1 (stereo not given) | 6.29%
Clc1ccc(-c2ncc3ccccn23)c(Cl)c1 | -0.33%
O=C(NCCCN1CCOCC1)c1ccc([N+](=O)[O-])cc1[N+](=O)[O-] | 1.56%
CSc1ccc(CN2C(=O)NC3(CCCCCC3)C2=O)cc1 | -1.59%
Cc1cc(C(=O)COC(=O)c2cccs2)c(C)n1-c1c(C)n(C)n(-c2ccccc2)c1=O | 1.17%
Cc1c(Br)c([N+](=O)[O-])nn1CC(=O)N1CCN(Cc2ccccc2)CC1 | 2.55%
CCN1CCN(C(=O)CCN2C(=O)c3ccccc3C2=O)CC1 | 12.2%
Cn1cc(CN2CCCC(CO)C2)c(-c2ccc(Oc3ccccc3)cc2)n1 (stereo not given) | -1.73%
O=C1OCC2=C1C(c1ccccc1)CC(=O)N2c1cccc(F)c1 (stereo not given) | 10.8%
C=CCn1c(-c2sc(-c3ccccc3)nc2C)n[nH]c1=S | 1.76%
COc1ccccc1NC(=O)/C=C/C(=O)O | 3.21%
CCOC(=O)c1sc(=NC(=O)/C=C/c2cccs2)n(C)c1C | 2.28%

Source: PubChem BioAssay AID1325 (NMMLSC, 2008)
